T cell HTS: T cell immune modulators affecting CD8 T cell-vesicle binding; 2C CD8+ T cell-vesicle binding, flow cytometry; active compounds read low; response (vesicle binding), % at 7 µM; actives 0.068% (n = 330,000); AID 2052;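 active = response, share of CD8 T cells binding vesicles, and their 90th percentile fluorescence all below set limits, cut at about 80% in these data, passing the limit was not always enough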;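 note: values below 100% mean blocked vesicle binding to the CD8+ T cells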
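material = purified 2C TCR transgenic mouse naive CD8+ T cells | controls = Unloaded micro-vesicles (low), QL9 vesicles with 0.7% DMSO (high) | detection = cytometric PE anti-B7-1 and Alexa647 anti-CD8 signals after 1% paraformaldehyde fixation | incubation = binding step 1.5 h, 37 °C, antibody labelling 20 min, ice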
LANA-H2A inh: blocks KSHV LANA binding to histone H2A/H2B; Q9QR71; cell-free LANA-H2A/H2B peptide, fluorescence polarization; inhibition, % (no concentration beside the values); actives 0.6% (n = 320,000); in the data active = inhibition mostly above about 10%, no sharp cut-off; inactive = mostly below about 6.7%
Arr AP2 block: blocks beta-arrestin peptide binding to AP2 adaptin; actives 0.31% (n = 340,000); FITC-arrestin peptide / GST-AP2 beads, flow cytometry; AP2 beta2 appendage carries R879A mutation; inhibition, % at 10 µM;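 active = inhibition above a set limit, near 3 SD of compounds lacking own fluorescence, cut at about 54% in these data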
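system = GST-tagged AP2 beta2-adaptin appendage (R879A) on 4 µm glutathione beads | reagent = FITC-labelled arrestin peptide probe, 50 nM final | schedule = compound with beads 12 min RT, then probe 1 h RT | signal = HyperCyt-sampled flow cytometry, FL1 channel, ex 488/em 535 nm | read-out = percent response from loss of bead-bound FITC fluorescence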
DSG3 Ab inh: inhibitors of pemphigus antibody binding to human desmoglein-3 | actives 0.48% (n = 310,000) | DSG3-coupled beads, scFv-anti-DSG3-GFP binding, flow cytometry; active compounds read low | P32926 | AID 588358 | binding (percent of control), % at 10 µM;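 active = binding more than 3 SD below its plate's average and above zero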;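 note: hits lower antibody fragment binding to DSG3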
Target sequence (P32926 whole entry, looked up, the tested form may be a part): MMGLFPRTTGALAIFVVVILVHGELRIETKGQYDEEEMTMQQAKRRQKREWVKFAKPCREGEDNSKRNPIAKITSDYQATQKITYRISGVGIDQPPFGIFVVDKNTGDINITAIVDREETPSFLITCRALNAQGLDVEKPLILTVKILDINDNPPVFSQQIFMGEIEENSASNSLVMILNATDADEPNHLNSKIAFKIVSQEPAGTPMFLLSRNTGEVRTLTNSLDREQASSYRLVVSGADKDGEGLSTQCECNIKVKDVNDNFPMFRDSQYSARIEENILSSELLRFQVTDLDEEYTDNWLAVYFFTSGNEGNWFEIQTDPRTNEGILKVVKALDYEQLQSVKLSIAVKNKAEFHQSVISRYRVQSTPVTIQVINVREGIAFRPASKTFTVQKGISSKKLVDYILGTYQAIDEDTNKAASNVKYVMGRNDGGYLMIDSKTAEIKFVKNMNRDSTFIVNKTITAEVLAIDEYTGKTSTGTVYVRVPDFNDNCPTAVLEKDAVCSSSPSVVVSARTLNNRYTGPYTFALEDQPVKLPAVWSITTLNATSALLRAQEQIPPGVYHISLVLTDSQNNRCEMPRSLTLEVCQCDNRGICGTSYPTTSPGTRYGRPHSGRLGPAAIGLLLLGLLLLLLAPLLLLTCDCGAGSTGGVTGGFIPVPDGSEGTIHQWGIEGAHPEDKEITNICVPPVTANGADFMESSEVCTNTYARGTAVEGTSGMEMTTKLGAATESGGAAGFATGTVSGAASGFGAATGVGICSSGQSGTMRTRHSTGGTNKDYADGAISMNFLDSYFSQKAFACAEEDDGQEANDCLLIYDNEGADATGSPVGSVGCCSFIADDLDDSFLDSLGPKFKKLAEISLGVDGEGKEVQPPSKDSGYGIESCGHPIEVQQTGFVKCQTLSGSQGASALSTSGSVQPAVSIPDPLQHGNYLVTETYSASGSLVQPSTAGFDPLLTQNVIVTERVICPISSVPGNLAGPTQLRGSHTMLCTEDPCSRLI
HDAC3 inh: human HDAC3 inhibition; recombinant HDAC3, fluorogenic peptide/trypsin coupled, fluorescence; inhibition, % at 8.3 µM; actives 0.15% (n = 320,000); AID 2718; in the data active = inhibition above about 26%, passing the limit was not always enough
Arr-AP2 CP1: inhibitors of human beta-arrestin and AP2 interaction; shares compounds with Arr AP2 block; GST-AP2 beads, FITC arrestin peptide binding, flow cytometry; GST-fused beta2-adaptin appendage, R879A mutant; inhibition, % at 10 µM; actives 2% (n = 1,300); AID 504908;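 active = inhibition above a set limit, roughly 3 SD of non-fluorescent compound noise, cut at about 38% in these data; inactive = inhibition at or below that limit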;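 note: loss of bead fluorescence from 50 nM FITC arrestin peptide bound to appendage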
GST GSH counter: GST-GSH bead binding interference, counter-screen; shares compounds with Arr AP2 block; GST-fluorescein binding to GSH beads, fluorescence; inhibition, % at 10 µM; actives 2% (n = 1,300);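 active = inhibition above 50%, about 3 SD of the inhibition seen with non-fluorescent compounds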;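 note: fluorescein maleimide labelled GST captured on 4 micron glutathione beads; higher means more loss of bead fluorescence from quenching or blocked binding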
Of the large screens only hits and unclear results are named; the others gave an inactive call (follow-up assays come after a bar, where shown); ! = a repeat was not active. Hits are enriched below; roughly 1.5% of the tested compounds scored in any of these assays.

C[N+]1(C)C2CCC1CC(OC(=O)C(CO)c1ccccc1)C2 (configuration not stated)	none
Fc1ccc(C(OCCN2CCCC2)c2ccc(Br)cc2)cc1 (configuration not stated)	LANA-H2A inh 13
CN(C)c1ccc(C=C2C(=O)NC(=S)NC2=O)cc1[N+](=O)[O-]	Arr AP2 block 64 | Arr-AP2 CP1 inactive | GST GSH counter inactive
CCOP(=S)(OCC)Oc1nc(Cl)c(Cl)cc1Cl	LANA-H2A inh active
CCOC(=O)c1c(/N=C/C2C(=O)NC(=S)NC2=O)sc(C)c1C	none (no result: Arr AP2 block, DSG3 Ab inh)
Cc1ccccc1N	none
O=c1[nH]sc2cc(F)ccc12	DSG3 Ab inh 4.9 (no result: T cell HTS, LANA-H2A inh, HDAC3 inh)
COc1ccc(C2=NCC(=O)N(CC(=O)NCc3ccco3)c3sc4c(c32)CCCC4)cc1	DSG3 Ab inh 76
Nc1ccc2nonc2c1[N+](=O)[O-]	LANA-H2A inh 29
CC[N+]12CCC(CC1)C(C(O)(c1ccccc1)c1ccccc1)C2 (configuration not stated)	none
Cc1cc(OCCCC(=O)NCc2cccs2)ccc1Cl	LANA-H2A inh 23
CCOc1ccc(N2C(=O)/C(=C/c3ccco3)C(=O)NC2=S)cc1	DSG3 Ab inh 14
CCOC(=O)c1cc(C)sc1/N=C/C1C(=O)NC(=S)NC1=O	DSG3 Ab inh 69
Cc1cccc(NP2(=O)NCCCN2)c1	none (no result: T cell HTS, LANA-H2A inh, HDAC3 inh)
COC(=O)C1=C(c2ccc(S(C)(=O)=O)cc2)C[C@@H]2CC[C@H]1N2C(=O)NCCCOC(C)C	none
Nc1ccc2ccc3cccc[n+]3c2c1	LANA-H2A inh 36
CC(C)(C)C(=O)N1Cc2cnnn2-c2ccccc2C1C#N (configuration not stated)	none (no result: T cell HTS, LANA-H2A inh, HDAC3 inh)
O=C(CCN1CCCCC1)Nc1ccc(Br)cc1C(=O)c1ccccc1	LANA-H2A inh 19
O/N=C1\CCC2CN(C3CCCCC3)CC2C1 (configuration not stated)	DSG3 Ab inh 12
CCOC(=O)c1cn2nc(OP(=S)(OCC)OCC)cc2nc1C	none
Nc1c(Br)cc([N+](=O)[O-])cc1[N+](=O)[O-]	LANA-H2A inh 26
NN=C1C(Cl)=C(Cl)C(Cl)=C1Cl	none (no result: T cell HTS, LANA-H2A inh, Arr AP2 block, HDAC3 inh)
C/C=C/c1ccc2c(c1)OCO2	LANA-H2A inh 11
Cc1cccc(-n2c(O)c(/C=C3/C(c4ccccc4)=Nc4ccccc43)c(=O)[nH]c2=O)c1	LANA-H2A inh 86
CCOC(=O)C1SC2(C(F)(F)F)CC1(O)c1c(C)cc(C)nc1O2 (configuration not stated)	HDAC3 inh 44
Cc1cc(C(=O)OCC(=O)Nc2ccccc2F)c(C)n1C1CC1	none (no result: T cell HTS, LANA-H2A inh, HDAC3 inh)
CC[C@@H]1C=CC=CC[C@H](C)[C@@H](O)[C@@H](C)C(=O)[C@H](C)[C@@H](O)[C@H](C)C(=O)[C@H](C)[C@@H](O)[C@H](C)C=CC(=O)O[C@H]2[C@@H](C)[C@@H](CC1)O[C@@]1(CC[C@@H](C)[C@@H](C[C@H](C)O)O1)[C@@H]2C	HDAC3 inh 50 (no result: Arr AP2 block, DSG3 Ab inh)
Cc1ccc(N)c(C)c1	LANA-H2A inh 37
S=P(NCCNP(=S)(N1CC1)N1CC1)(N1CC1)N1CC1	none (no result: T cell HTS, LANA-H2A inh, HDAC3 inh)
C[N+]1(CCC(C(N)=O)(c2ccccc2)c2ccccc2)CCCCC1	none (no result: Arr AP2 block, DSG3 Ab inh)
C[N+]12CCC(CC1)C(C(O)(c1cccc(Cl)c1)c1cccc(Cl)c1)C2 (configuration not stated)	DSG3 Ab inh 82
COC(=O)C1=C(c2ccc(OCc3ccccc3)cc2)C[C@@H]2CC[C@H]1N2C(=O)NCc1cccc(C(F)(F)F)c1	none
CCC/C=N/O	LANA-H2A inh 32
O=P(N1CC1)(N1CC1)N1CCc2ccccc21	none (no result: T cell HTS, LANA-H2A inh, HDAC3 inh)
Cc1ccccc1N1C(=O)/C(=C/c2ccco2)C(=O)NC1=S	LANA-H2A inh 26 (no result: Arr AP2 block, DSG3 Ab inh)
COP(=S)(OC)SCN1C(=O)c2ccccc2C1=O	LANA-H2A inh 23 (no result: HDAC3 inh)
N[C@@H]1C[C@H]1c1ccccc1	none
COc1ccc(-n2c(O)c(/C=C3\C=Nc4ccc(Br)cc43)c(=O)[nH]c2=O)c(OC)c1	none
COC(=O)C1=C(c2ccc(F)cc2F)C[C@@H]2CC[C@H]1N2C(=O)N1CCC(O)(c2ccc(Cl)cc2)CC1	none
COc1ccc(-n2c(O)c(/C=C3\C=Nc4ccc(Br)cc43)c(=O)[nH]c2=O)cc1	LANA-H2A inh 13
C[N+]1(C)[C@@H]2CC[C@H]1CC(OC(=O)C(CO)c1ccccc1)C2 (some centres not stated)	LANA-H2A inh 37!
COC12CCC3(CC1C(C)(O)C(C)(C)C)[C@H]1Cc4ccc(OC5OC(C(=O)O)[C@@H](O)C(O)[C@H]5O)c5c4[C@@]3(CCN1CC1CC1)C2O5 (some centres not stated)	none (no result: LANA-H2A inh, HDAC3 inh)
Cc1cc(C)c(C(=O)N2CCC3(CC2)OCCO3)c(C)c1	LANA-H2A inh 28
O=C(CCc1nnc2ccc(NCc3ccc(F)cc3)nn12)N1CCC2(CC1)OCCO2	none
CN1C2CCC1CC(=NO)C2	none
CNC(=O)CSP(=S)(OC)OC	none (no result: T cell HTS, LANA-H2A inh, HDAC3 inh)
O=[N+]([O-])c1cccnc1N1CCCNCC1	none
CC(C)Oc1cccc(NC(=O)c2cccn(Cc3ccc4c(c3)OC(F)(F)O4)c2=O)c1	HDAC3 inh 34
Cc1cc(C(=O)OCC(=O)Nc2ccc(F)cc2F)c(C)n1C1CC1	LANA-H2A inh 146 (no result: DSG3 Ab inh)
N=C(N)c1c(O)n(C2CCCCC2)c(=O)n(C2CCCCC2)c1=O	HDAC3 inh 28
Cc1ccc(NC(=O)CCNC(=O)N2C[C@H]3C[C@@H](C2)c2cccc(=O)n2C3)c(C)c1	none
CC(C)CC(N(C)C)C1(c2ccc(Cl)cc2)CCC1 (configuration not stated)	DSG3 Ab inh 79! (no result: LANA-H2A inh, HDAC3 inh)
Cc1cc(OCC(=O)NCc2ccncc2)c2c3c(c(=O)oc2c1)CCC3	LANA-H2A inh 16
c1ccc2c(c1)cc1ccc3cccc4ccc2c1c34	Arr AP2 block 57 (no result: T cell HTS, LANA-H2A inh, HDAC3 inh) | Arr-AP2 CP1 inactive | GST GSH counter inactive
COC(=O)C1=C(c2ccc(F)cc2OCc2ccccc2)C[C@@H]2CC[C@H]1N2C(=O)N1CCC(O)CC1	none
CN(C)C1(c2nnnn2-c2ccc(Cl)cc2)CCCCC1	none
Cc1ccc2c(c1Cl)NC(C(=O)O)C1CC(Sc3ccccc3[N+](=O)[O-])C(Cl)C21 (configuration not stated)	DSG3 Ab inh 41
CN(C)C1CCc2[nH]c3c(F)cc(F)cc3c2C1 (configuration not stated)	none (no result: T cell HTS, LANA-H2A inh, Arr AP2 block, HDAC3 inh)
c1ccc(N2C3C4CC(C5CCCC54)C32)cc1 (configuration not stated)	none (no result: T cell HTS, LANA-H2A inh, HDAC3 inh)
C=CC(=O)NCNC(=O)C=C	LANA-H2A inh 10
